In ChEMBL document CHEMBL5653609, “Ack1-mediated androgen receptor phosphorylation modulates radiation resistance in castration-resistant prostate cancer” (J Biol Chem, 2012):
Values belong to the compound of their own block, whether it stands above or below them. Calls of active or inactive are those of the source. No cut-off for these calls is given here.

Assays:
[1] = target: Insulin-like growth factor 1 receptor (Homo sapiens, UniProt P08069); assay: Inhibition of IGF1R (unknown origin) in the presence of [33P]ATP by kinase hotspot assay
[2] = target: Platelet-derived growth factor receptor alpha (Homo sapiens, UniProt P16234); assay: Inhibition of PDGFRalpha (unknown origin) in the presence of [33P]ATP by kinase hotspot assay
[3] = target: Tyrosine-protein kinase receptor UFO (Homo sapiens, UniProt P30530); assay: Inhibition of AXL (unknown origin) in the presence of [33P]ATP by kinase hotspot assay
[4] = target: Vascular endothelial growth factor receptor 2 (Homo sapiens, UniProt P35968); assay: Inhibition of VEGFR2 (unknown origin) in the presence of [33P]ATP by kinase hotspot assay
[5] = target: Glycogen synthase kinase-3 alpha (Homo sapiens, UniProt P49840); assay: Inhibition of GSK3alpha (unknown origin) in the presence of [33P]ATP by kinase hotspot assay
[6] = target: RAC-alpha serine/threonine-protein kinase (Homo sapiens, UniProt P31749); assay: Inhibition of AKT1 (unknown origin) in the presence of [33P]ATP by kinase hotspot assay
[7] = target: Serine/threonine-protein kinase mTOR (Homo sapiens, UniProt P42345); assay: Inhibition of mTOR (unknown origin) in the presence of [33P]ATP by kinase hotspot assay
Activated CDC42 kinase 1 = Activated CDC42 kinase 1 (Homo sapiens, UniProt Q07912); assay: Inhibition of Ack1 (unknown origin) in the presence of [33P]ATP by kinase hotspot assay
[8] = target: RAF proto-oncogene serine/threonine-protein kinase (Homo sapiens, UniProt P04049); assay: Inhibition of RAF1 (unknown origin) in the presence of [33P]ATP by kinase hotspot assay
[9] = target: Tyrosine-protein kinase Lck (Homo sapiens, UniProt P06239); assay: Inhibition of LCK (unknown origin) in the presence of [33P]ATP by kinase hotspot assay
Sequence of Tyrosine-protein kinase Lck (P06239 whole entry): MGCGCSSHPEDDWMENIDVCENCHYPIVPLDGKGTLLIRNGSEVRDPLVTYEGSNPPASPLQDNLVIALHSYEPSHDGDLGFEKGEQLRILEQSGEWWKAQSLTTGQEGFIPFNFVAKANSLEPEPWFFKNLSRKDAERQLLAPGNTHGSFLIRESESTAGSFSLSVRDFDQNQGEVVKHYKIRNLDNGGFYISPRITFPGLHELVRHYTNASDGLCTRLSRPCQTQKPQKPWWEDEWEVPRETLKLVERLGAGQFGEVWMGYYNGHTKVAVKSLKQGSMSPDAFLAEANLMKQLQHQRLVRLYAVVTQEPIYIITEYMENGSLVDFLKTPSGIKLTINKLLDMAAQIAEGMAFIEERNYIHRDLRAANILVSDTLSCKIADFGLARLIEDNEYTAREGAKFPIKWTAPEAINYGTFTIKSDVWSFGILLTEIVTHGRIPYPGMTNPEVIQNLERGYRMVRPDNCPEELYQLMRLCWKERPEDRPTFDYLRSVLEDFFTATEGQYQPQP

[10] = target: Serine/threonine-protein kinase Chk1 (Homo sapiens, UniProt O14757); assay: Inhibition of CHK1 (unknown origin) in the presence of [33P]ATP by kinase hotspot assay
[11] = target: Tyrosine-protein kinase JAK2 (Homo sapiens, UniProt O60674); assay: Inhibition of JAK2 (unknown origin) in the presence of [33P]ATP by kinase hotspot assay
[12] = target: Receptor tyrosine-protein kinase erbB-2 (Homo sapiens, UniProt P04626); assay: Inhibition of HER2 (unknown origin) in the presence of [33P]ATP by kinase hotspot assay
Insulin receptor = Insulin receptor (Homo sapiens, UniProt P06213); assay: Inhibition of IR (unknown origin) in the presence of [33P]ATP by kinase hotspot assay
[13] = target: Tyrosine-protein kinase receptor TYRO3 (Homo sapiens, UniProt Q06418); assay: Inhibition of TYRO3 (unknown origin) in the presence of [33P]ATP by kinase hotspot assay
LNCaP [14] = assay: Induction of cell cycle arrest in human LNCaP cells with IR-induced DNA damage assessed as high number of cells with DSBs at 5 uM after 5 hrs in the presence of 15 Gy by flow cytometry analysis; assay type: functional, cell-based
[15] = target: Tyrosine-protein kinase BTK (Homo sapiens, UniProt Q06187); assay: Inhibition of BTK (unknown origin) in the presence of [33P]ATP by kinase hotspot assay
LNCaP [16] = assay: Antitumor activity against irradiated human LNCaP-caAck FLAG-tagged KD ATM expressing cells xenografted mouse assessed as inhibition of tumor growth at 4 mg/kg on day 12; assay type: functional, organism-based
Outline: (§1)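 Castrated male nude mice received LNCaP-caAck cells transfected with FLAG-tagged kinase-dead or wild-type ATM constructs (CMV promoter), irradiated 1.5 Gy before injection. Inhibitor 4 mg/kg per injection starting day 12 after cell injection, then on days 15, 19, 23 and 27; n = 5 mice per group; tumor growth followed.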

[17] = Toxicity in mouse assessed as change in body weight; conditions: in vivo
Outline: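 Body weight of castrated nude mice bearing LNCaP-caAck xenografts tracked during dosing at 4 mg/kg per injection (day 7, then days 11–27 every 4 days) versus DMSO-injected controls; morbidity also noted.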

[18] = target: Phosphatidylinositol 4,5-bisphosphate 3-kinase catalytic subunit alpha isoform (Homo sapiens, UniProt P42336); assay: Inhibition of PI3Kalpha (unknown origin) in the presence of [33P]ATP by kinase hotspot assay
LNCaP [19] = assay: Antitumor activity against unirradiated human LNCaP-caAck expressing cells xenografted mouse assessed as reduction in tumor growth at 4 mg/kg on 7th day; assay type: functional; design: scale not given: the % may be the effect or the level left
Outline: (§2)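 LNCaP-caAck cells (2 × 10⁶), unirradiated or irradiated 1.5 Gy, in PBS/Matrigel 1:1, injected subcutaneously into flanks of castrated male nude mice. Inhibitor 4 mg/kg per injection on day 7 post-implantation, then days 11, 15, 19, 23, 27; DMSO control; n = 8 per group. Caliper tumor volumes twice weekly; two independent experiments.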

LNCaP [20] = assay: Antitumor activity against irradiated human LNCaP-caAck expressing cells xenografted mouse assessed as reduction in ATM expression level at 4 mg/kg on 7th day by immunohistochemical staining; assay type: functional, organism-based
Outline: (§3)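 Irradiated (1.5 Gy) LNCaP-caAck xenografts in castrated nude mice dosed 4 mg/kg from day 7 (DMSO control) were excised, fixed, paraffin-embedded and sectioned. Sections stained with H&E, or for ATM by IHC: citrate pH 6.0 retrieval at 95 °C 30 min, rabbit monoclonal ATM antibody 1:300 overnight 4 °C, biotin secondary/streptavidin-peroxidase, DAB, hematoxylin counterstain.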

[21] = target: Serine/threonine-protein kinase Sgk1 (Homo sapiens, UniProt O00141); assay: Inhibition of SGK1 (unknown origin) in the presence of [33P]ATP by kinase hotspot assay
[22] = target: Mitogen-activated protein kinase kinase kinase 8 (Homo sapiens, UniProt P41279); assay: Inhibition of MAP3K8 (unknown origin) in the presence of [33P]ATP by kinase hotspot assay
Sequence of Mitogen-activated protein kinase kinase kinase 8 (P41279 whole entry, canonical isoform): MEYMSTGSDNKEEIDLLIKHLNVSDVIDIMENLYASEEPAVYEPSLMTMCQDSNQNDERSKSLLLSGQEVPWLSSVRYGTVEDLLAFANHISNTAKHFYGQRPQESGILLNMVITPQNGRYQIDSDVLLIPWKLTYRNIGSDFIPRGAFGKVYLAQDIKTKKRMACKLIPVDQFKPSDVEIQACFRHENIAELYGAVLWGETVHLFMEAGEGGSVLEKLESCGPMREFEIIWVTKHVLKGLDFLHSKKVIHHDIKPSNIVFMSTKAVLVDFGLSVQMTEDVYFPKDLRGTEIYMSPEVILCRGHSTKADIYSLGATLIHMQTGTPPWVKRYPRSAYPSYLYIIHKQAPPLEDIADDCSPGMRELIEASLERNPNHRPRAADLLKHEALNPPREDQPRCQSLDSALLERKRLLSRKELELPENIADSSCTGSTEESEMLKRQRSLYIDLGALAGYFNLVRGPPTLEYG

[23] = target: Phosphatidylinositol 4,5-bisphosphate 3-kinase catalytic subunit beta isoform (Homo sapiens, UniProt P42338); assay: Inhibition of PI3Kbeta (unknown origin) in the presence of [33P]ATP by kinase hotspot assay
[24] = target: RAC-gamma serine/threonine-protein kinase (Homo sapiens, UniProt Q9Y243); assay: Inhibition of AKT3 (unknown origin) in the presence of [33P]ATP by kinase hotspot assay
LNCaP [25] = assay: Antitumor activity against irradiated human LNCaP-caAck expressing cells xenografted mouse assessed as reduction in tumor growth at 4 mg/kg on 7th day; assay type: functional, organism-based; outline: as §2
[26] = target: Tyrosine-protein kinase ABL1 (Homo sapiens, UniProt P00519); assay: Inhibition of ABL1 (unknown origin) in the presence of [33P]ATP by kinase hotspot assay
LNCaP [27] = assay: Antitumor activity against irradiated human LNCaP-caAck FLAG-tagged wild-type ATM expressing cells xenografted mouse assessed as inhibition of tumor growth at 4 mg/kg on day 12; assay type: functional, organism-based; outline: as §1
[28] = target: DNA-dependent protein kinase catalytic subunit (Homo sapiens, UniProt P78527); assay: Inhibition of DNA-PK (unknown origin) in the presence of [33P]ATP by kinase hotspot assay
Sequence of DNA-dependent protein kinase catalytic subunit (P78527 whole entry): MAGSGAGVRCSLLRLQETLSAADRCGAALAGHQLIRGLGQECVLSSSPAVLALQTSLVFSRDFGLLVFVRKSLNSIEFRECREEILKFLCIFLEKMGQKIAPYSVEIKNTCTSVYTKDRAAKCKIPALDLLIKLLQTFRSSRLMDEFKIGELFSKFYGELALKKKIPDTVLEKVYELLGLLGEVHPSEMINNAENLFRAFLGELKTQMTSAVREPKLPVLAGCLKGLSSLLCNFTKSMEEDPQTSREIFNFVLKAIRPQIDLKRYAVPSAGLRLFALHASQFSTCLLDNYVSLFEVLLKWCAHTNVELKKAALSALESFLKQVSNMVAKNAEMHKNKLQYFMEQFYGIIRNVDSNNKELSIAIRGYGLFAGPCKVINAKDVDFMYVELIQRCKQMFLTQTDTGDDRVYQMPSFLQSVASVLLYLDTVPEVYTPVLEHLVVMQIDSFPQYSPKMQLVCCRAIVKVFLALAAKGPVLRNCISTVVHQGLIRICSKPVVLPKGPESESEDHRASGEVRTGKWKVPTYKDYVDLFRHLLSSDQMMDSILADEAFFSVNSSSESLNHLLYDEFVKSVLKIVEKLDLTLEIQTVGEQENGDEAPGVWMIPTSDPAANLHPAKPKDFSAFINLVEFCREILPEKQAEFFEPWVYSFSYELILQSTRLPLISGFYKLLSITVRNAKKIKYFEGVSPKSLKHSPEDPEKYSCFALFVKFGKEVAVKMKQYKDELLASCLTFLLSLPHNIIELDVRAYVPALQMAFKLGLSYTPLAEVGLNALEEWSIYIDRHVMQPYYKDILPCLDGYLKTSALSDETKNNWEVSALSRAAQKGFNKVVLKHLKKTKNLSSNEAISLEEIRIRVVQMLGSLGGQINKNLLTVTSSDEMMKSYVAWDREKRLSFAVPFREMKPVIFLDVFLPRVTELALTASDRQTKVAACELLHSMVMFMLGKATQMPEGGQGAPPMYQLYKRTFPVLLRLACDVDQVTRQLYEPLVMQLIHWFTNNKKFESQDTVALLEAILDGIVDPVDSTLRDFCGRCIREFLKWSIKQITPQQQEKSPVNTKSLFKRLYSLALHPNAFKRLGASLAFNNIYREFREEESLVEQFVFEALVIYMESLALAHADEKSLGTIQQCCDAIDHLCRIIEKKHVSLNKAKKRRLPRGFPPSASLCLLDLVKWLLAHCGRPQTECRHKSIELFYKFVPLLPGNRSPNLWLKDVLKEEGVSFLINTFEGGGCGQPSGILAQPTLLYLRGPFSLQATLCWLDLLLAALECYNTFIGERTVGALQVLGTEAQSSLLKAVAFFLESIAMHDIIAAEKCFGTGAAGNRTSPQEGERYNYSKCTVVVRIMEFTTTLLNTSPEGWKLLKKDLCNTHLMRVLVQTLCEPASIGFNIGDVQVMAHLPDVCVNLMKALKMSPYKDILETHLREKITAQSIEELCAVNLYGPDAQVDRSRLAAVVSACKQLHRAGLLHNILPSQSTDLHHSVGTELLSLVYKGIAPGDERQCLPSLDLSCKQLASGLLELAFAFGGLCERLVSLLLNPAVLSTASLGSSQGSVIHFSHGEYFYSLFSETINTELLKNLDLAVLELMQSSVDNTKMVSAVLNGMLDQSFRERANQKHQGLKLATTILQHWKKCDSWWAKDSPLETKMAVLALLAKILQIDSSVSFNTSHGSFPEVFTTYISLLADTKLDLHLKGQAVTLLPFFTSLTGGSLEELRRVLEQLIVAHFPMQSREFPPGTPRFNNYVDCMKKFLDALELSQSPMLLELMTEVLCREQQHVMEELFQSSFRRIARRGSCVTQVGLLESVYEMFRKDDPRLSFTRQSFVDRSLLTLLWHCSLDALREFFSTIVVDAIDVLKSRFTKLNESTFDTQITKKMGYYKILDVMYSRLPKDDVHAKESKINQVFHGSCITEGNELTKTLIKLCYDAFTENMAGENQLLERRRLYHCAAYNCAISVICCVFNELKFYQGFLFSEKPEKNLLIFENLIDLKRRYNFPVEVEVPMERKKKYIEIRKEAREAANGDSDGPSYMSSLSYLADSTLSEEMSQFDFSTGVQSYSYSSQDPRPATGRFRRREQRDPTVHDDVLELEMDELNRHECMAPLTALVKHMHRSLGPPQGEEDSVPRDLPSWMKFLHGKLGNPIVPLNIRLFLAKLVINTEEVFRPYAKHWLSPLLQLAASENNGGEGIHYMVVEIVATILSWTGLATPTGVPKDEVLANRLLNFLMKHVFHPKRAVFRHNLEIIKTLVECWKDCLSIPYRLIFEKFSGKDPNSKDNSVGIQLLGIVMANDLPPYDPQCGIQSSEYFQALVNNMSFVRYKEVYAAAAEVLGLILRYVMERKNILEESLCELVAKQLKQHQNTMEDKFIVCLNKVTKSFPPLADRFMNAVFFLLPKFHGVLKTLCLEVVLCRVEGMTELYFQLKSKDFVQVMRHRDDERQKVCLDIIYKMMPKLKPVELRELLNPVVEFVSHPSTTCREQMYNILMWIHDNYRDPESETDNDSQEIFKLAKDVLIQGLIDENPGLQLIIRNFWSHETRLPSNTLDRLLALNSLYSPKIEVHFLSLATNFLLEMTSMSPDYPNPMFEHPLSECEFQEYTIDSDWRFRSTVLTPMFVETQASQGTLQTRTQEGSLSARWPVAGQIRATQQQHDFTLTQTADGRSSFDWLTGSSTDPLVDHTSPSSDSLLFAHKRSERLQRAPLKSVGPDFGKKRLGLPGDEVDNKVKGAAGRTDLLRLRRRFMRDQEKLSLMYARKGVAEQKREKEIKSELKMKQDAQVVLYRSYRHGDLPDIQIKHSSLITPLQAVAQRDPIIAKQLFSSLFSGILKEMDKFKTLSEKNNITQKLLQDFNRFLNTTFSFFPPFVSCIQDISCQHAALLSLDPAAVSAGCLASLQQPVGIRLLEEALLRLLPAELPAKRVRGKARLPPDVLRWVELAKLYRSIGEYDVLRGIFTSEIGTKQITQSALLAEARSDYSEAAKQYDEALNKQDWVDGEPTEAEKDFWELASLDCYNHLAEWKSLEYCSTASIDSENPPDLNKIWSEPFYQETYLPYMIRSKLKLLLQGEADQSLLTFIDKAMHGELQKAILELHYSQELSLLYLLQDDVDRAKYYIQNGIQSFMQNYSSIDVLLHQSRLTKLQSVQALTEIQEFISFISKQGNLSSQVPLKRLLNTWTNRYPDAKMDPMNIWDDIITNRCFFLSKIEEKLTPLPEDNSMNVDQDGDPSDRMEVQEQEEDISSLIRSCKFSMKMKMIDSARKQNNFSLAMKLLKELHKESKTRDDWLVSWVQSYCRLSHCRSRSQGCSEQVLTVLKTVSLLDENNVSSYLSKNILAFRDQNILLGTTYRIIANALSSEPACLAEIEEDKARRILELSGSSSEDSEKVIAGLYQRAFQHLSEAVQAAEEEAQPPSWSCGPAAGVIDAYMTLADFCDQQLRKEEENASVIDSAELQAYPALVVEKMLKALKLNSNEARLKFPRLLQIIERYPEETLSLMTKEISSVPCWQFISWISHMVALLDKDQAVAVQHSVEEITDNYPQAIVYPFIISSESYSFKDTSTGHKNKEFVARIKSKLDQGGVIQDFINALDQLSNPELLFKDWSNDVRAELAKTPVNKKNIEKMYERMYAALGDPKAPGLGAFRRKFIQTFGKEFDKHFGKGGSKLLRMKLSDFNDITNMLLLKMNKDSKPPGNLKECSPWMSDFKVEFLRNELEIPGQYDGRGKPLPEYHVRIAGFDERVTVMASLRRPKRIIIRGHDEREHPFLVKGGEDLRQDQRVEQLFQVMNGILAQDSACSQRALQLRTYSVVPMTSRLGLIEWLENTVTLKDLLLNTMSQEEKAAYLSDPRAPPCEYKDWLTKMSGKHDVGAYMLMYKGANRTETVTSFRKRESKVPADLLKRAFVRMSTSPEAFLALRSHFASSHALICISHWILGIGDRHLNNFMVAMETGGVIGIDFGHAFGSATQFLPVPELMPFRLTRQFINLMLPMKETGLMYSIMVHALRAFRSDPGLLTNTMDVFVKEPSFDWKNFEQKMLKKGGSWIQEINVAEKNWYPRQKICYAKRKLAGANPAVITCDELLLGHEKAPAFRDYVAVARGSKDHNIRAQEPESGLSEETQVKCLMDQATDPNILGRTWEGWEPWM

[29] = target: Mitogen-activated protein kinase 3 (Homo sapiens, UniProt P27361); assay: Inhibition of ERK1 (unknown origin) in the presence of [33P]ATP by kinase hotspot assay
LNCaP [30] = assay: Induction of cell cycle arrest in human LNCaP cells with IR-induced DNA damage assessed as reduction in number of cells at G2 phase at 10 uM incubated for 24 hrs in the presence of 5 Gy by PI-staining-based flow cytometry analysis; assay type: functional
Outline: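 LNCaP cells given 5 Gy x-ray alone or with agent (10 μm, 24 h). Propidium iodide staining and flow cytometric DNA content analysis of cell cycle phases; performed in triplicate.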

[31] = target: Serine/threonine-protein kinase pim-1 (Homo sapiens, UniProt P11309); assay: Inhibition of PIM1 (unknown origin) in the presence of [33P]ATP by kinase hotspot assay
Wee1-like protein kinase = Wee1-like protein kinase (Homo sapiens, UniProt P30291); assay: Inhibition of WEE1 (unknown origin) in the presence of [33P]ATP by kinase hotspot assay
LNCaP [32] = assay: Induction of cell cycle arrest in human LNCaP cells with IR-induced DNA damage assessed as reduction in proportion of cells at G2 phase at 5 uM incubated for 24 hrs in the presence of 5 Gy by PI-staining-based flow cytometry analysis; assay type: functional; design: scale not given: the % may be the effect or the level left
Outline: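 LNCaP cells left untreated, given 5 Gy x-ray, inhibitor (5 μm, 24 h), or both; harvested 16 h after irradiation. Nuclei processed with trypsin, trypsin inhibitor/RNase A, then propidium iodide; DNA content of 20,000 cells by flow cytometry, cell cycle modelled. Three independent experiments.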

[33] = target: Inhibitor of nuclear factor kappa-B kinase subunit alpha (Homo sapiens, UniProt O15111); assay: Inhibition of IKKalpha (unknown origin) in the presence of [33P]ATP by kinase hotspot assay
[34] = target: Tyrosine-protein kinase Lyn (Homo sapiens, UniProt P07948)
LNCaP [35] = assay: Antitumor activity against irradiated human LNCaP-caAck expressing cells xenografted mouse assessed as necrosis at 4 mg/kg on 7th day by Hematoxylin and eosin staining; assay type: functional, organism-based; outline: as §3

IC50 [1]: Not Active
IC50 [2]: Not Active
IC50 [3]: Not Active
IC50 [4]: Not Active
IC50 [5]: Not Active
IC50 [6]: Not Active
IC50 [7]: Not Active
IC50 (Activated CDC42 kinase 1): 0.0216 µM
IC50 [8]: Not Active
IC50 [9]: 0.432 µM
IC50 [10]: Not Active
IC50 [11]: Not Active
IC50 [12]: Not Active
IC50 (Insulin receptor): Not Active
IC50 [13]: Not Active
IC50 [15]: 0.872 µM
IC50 [18]: Not Active
IC50 [21]: Not Active
IC50 [22]: Not Active
IC50 [23]: Not Active
IC50 [24]: Not Active
IC50 [26]: 0.706 µM
IC50 [28]: Not Active
IC50 [29]: Not Active
IC50 [31]: Not Active
IC50 (Wee1-like protein kinase): Not Active
IC50 [33]: Not Active
IC50 [34]: 0.347 µM
SMILES: c1ccc(-c2oc3ncnc(NC[C@@H]4CCCO4)c3c2-c2ccccc2)cc1
Activity (LNCaP [14]): Active
inhibition (LNCaP [16]): Active
Activity [17]: Non-Toxic
Activity (LNCaP [19]): ~50%
Activity (LNCaP [20]): Active
Activity (LNCaP [25]): Active
inhibition (LNCaP [27]): inactive
Activity (LNCaP [30]): Active
Activity (LNCaP [32]): 38%
Activity (LNCaP [35]): Active

SMILES: CN[C@@H]1C[C@H]2O[C@@](C)([C@@H]1OC)n1c3ccccc3c3c4c(c5c6ccccc6n2c5c31)C(=O)NC4 [STAUROSPORINE]
IC50 [7]: Not Active
IC50 [8]: Not Active
IC50 ([22]; read-out: IC50): > 20 µM
IC50 [28]: Not Active

SMILES: C[S+](C)[O-] [DIMETHYL SULFOXIDE]
Activity [17]: Non-Toxic

SMILES: O=c1cc(-c2cccc3c2Sc2ccccc2S3)oc(N2CCOCC2)c1
Activity (LNCaP [30]): Active
